According to ChEMBL document CHEMBL1157476, “A novel class of cycloalkano[b]pyridines as potent and orally active opioid receptor-like 1 antagonists with minimal binding affinity to the hERG K+ channel” (J Med Chem, 2008):
Each block holds one compound with its values, some of them ahead of it. Activity calls are given as the source filed them. The calls are words filed in the database; no cut-off is given here.

What was measured:
Nociceptin receptor [1] = biological target: T1, Nociceptin receptor (Homo sapiens, UniProt P41146); assay: Displacement of [125I][Tyr14]nociceptin from human ORL1 expressed in CHO cells; type: cell-based
T1 sequence (P41146 whole entry): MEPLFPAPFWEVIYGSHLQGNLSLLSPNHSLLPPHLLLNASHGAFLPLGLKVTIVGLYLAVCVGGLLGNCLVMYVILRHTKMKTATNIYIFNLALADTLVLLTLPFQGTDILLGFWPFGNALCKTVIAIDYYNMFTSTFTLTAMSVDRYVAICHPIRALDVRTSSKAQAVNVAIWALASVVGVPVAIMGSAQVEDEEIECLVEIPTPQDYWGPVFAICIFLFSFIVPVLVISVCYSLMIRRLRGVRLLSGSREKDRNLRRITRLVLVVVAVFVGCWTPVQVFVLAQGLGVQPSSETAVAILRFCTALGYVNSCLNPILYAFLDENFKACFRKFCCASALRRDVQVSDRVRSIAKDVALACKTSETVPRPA

[2] = biological target: Voltage-gated inwardly rectifying potassium channel KCNH2 (Homo sapiens, UniProt Q12809)
Sequence of Voltage-gated inwardly rectifying potassium channel KCNH2 (Q12809 whole entry): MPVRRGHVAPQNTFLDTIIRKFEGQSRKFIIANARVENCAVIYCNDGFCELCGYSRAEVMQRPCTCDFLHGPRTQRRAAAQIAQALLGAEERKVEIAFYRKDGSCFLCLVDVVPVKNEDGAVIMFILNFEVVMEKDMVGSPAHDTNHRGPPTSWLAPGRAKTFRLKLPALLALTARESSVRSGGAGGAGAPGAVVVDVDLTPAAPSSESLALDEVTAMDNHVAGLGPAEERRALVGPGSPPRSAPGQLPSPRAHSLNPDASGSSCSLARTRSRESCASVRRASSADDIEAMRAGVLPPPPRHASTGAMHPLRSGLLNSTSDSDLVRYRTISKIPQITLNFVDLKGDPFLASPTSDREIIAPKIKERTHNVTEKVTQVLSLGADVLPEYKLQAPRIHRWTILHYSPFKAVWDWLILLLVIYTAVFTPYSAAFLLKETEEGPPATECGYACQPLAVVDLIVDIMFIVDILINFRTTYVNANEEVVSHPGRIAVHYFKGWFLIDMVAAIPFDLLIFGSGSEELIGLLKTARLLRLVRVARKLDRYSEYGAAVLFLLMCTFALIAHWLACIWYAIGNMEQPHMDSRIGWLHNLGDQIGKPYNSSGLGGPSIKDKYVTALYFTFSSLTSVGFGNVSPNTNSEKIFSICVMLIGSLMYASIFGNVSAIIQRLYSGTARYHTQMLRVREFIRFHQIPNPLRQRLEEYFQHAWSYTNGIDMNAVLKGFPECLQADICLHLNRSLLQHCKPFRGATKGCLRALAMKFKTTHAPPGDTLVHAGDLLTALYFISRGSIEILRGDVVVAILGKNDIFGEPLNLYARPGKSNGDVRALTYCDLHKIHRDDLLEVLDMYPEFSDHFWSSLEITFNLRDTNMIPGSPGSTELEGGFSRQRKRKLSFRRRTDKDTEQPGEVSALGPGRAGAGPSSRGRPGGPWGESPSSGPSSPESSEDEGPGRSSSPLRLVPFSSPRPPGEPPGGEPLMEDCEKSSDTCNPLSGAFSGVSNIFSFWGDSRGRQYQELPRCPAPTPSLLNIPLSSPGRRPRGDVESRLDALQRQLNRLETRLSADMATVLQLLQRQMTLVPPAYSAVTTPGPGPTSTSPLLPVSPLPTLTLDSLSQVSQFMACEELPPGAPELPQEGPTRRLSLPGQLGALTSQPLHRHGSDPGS

physchem [3] = details: buffer, pH 7.4
Canis familiaris [4] = assay: Cardiovascular activity in anesthetized dog assessed as corrected QT interval at 1 mg/kg, iv dosed for 10 mins measured after 20 mins relative to baseline; type: functional, Canis lupus familiaris
Procedure, shortened: (§1)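 Isoflurane-anesthetized dogs (n = 1 or 3) given cumulative iv doses as saline solutions, each infused over 10 min; 2 and 7 mg/kg doses given 20 min after the prior administration. QTc measured at 0, 10 and 20 min after dosing, expressed as percent change from baseline for each dog. Peak plasma levels taken after each dose.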

Canis familiaris [5] = assay: Cardiovascular activity in anesthetized dog assessed as corrected QT interval at 2 mg/kg, iv dosed for 10 mins measured after 20 mins relative to baseline; type: functional, Canis lupus familiaris; procedure, shortened: as §1
Canis familiaris [6] = assay: Cardiovascular activity in anesthetized dog assessed as corrected QT interval at 7 mg/kg, iv dosed for 10 mins measured after 20 mins relative to baseline; type: functional, Canis lupus familiaris; procedure, shortened: as §1
[7] = Metabolic stability in rat hepatocyte after 30 mins; type: ADME, cell-based; details: rat hepatocytes, read-out: Stability
Procedure, shortened: (§2)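 Compound incubated 30 min with rat hepatocytes or cryopreserved human hepatocytes; percent parent remaining reported; rat as mean of duplicates, human as mean of three experiments.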

[8] = Metabolic stability in cryopreserved human hepatocyte after 30 mins; type: ADME, cell-based; details: cryopreserved human hepatocytes, read-out: Stability; procedure, shortened: as §2
[9] = Plasma clearance in Sprague-Dawley rat at 0.65 mg/kg, iv; type: ADME, organism-based; parameters: dose 0.65 mg/kg, route intravenous
Procedure, shortened: (§3)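 Fasted Sprague-Dawley rats (n = 3) given an intravenous solution in water at 3 or 0.65 mg/kg; plasma pharmacokinetic parameters from the IV arm.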

[10] = Half life in Sprague-Dawley rat at 0.65 mg/kg, iv; type: ADME, organism-based; parameters: dose 0.65 mg/kg, route intravenous; details: in vivo; procedure, shortened: as §3
Rattus norvegicus = assay: AUC (0 to infinity) in Sprague-Dawley rat at 0.65 mg/kg, iv; type: ADME, organism-based, Plasma; parameters: time infinity, dose 0.65 mg/kg, route intravenous; details: in vivo
Procedure, shortened: (§4)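 Fasted Sprague-Dawley rats (n = 3) received a single intravenous dose. Plasma exposure was expressed as AUC from zero to infinity, in µM·h. The same study also yielded clearance, half-life and steady-state volume of distribution, with oral dosing run in parallel.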

[11] = Volume of distribution at steady state in Sprague-Dawley rat at 0.65 mg/kg, iv; type: ADME, organism-based; parameters: dose 0.65 mg/kg, route intravenous; details: in vivo, read-out: Vdss; procedure, shortened: as §3
[12] = Bioavailability in Sprague-Dawley rat at 3 mg/kg, iv; type: ADME, organism-based; details: in vivo, po, in the assay text read “po” for “iv”
Procedure, shortened: (§5)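 Fasted Sprague-Dawley rats (n = 3) dosed orally as a solution in water (10 or 3 mg/kg), with matching intravenous arms at 3 or 0.65 mg/kg; F from oral versus IV exposure.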

[13] = Plasma clearance in Beagle dog at 1 mg/kg, iv; type: ADME, organism-based, Canis lupus familiaris; parameters: dose 1 mg/kg, route intravenous
Procedure, shortened: (§6)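 Fasted Beagle dogs (n = 3) given 1 mg/kg intravenously; plasma pharmacokinetic parameters derived from the IV arm.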

[14] = Half life in Beagle dog at 1 mg/kg, iv; type: ADME, organism-based, Canis lupus familiaris; parameters: dose 1 mg/kg, route intravenous; details: in vivo; procedure, shortened: as §6
[15] = AUC (0 to infinity) in Beagle dog at 1 mg/kg, iv; type: ADME, organism-based, Canis lupus familiaris; parameters: time infinity, dose 1 mg/kg, route intravenous; details: plasma; procedure, shortened: as §6
[16] = Volume of distribution at steady state in Beagle dog at 1 mg/kg, iv; type: ADME, organism-based, Canis lupus familiaris; parameters: dose 1 mg/kg, route intravenous; details: in vivo, read-out: Vdss; procedure, shortened: as §6
Mu-type opioid receptor = Mu-type opioid receptor (Homo sapiens, UniProt P35372); assay: Displacement of [3H]diprenorphin from human cloned mu opioid receptor expressed in CHO cells; type: cell-based
Sequence of Mu-type opioid receptor (P35372 whole entry): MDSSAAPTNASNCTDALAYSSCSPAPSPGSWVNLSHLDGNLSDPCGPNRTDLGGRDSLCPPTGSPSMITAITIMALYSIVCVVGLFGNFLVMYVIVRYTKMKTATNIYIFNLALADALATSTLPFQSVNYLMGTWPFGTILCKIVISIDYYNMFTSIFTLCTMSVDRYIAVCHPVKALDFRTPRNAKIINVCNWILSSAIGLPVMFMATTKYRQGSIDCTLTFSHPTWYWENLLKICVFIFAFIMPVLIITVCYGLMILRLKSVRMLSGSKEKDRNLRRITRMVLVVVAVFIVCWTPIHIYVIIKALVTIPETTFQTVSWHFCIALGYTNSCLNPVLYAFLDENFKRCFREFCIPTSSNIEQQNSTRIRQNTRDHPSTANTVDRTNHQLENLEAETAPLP
Procedure, shortened: (§7)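 Radioligand displacement from CHO cells stably expressing cloned human receptors: [3H]diprenorphin for mu, [3H]U-69593 for kappa, [3H][D-Ala2,D-Leu5]enkephalin for delta; IC50; three independent determinations, each in duplicate.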

[17] = biological target: Kappa-type opioid receptor (Homo sapiens, UniProt P41145); assay: Displacement of [3H]U69593 from human cloned kappa opioid receptor expressed in CHO cells; type: cell-based; procedure, shortened: as §7
Sequence of Kappa-type opioid receptor (P41145 whole entry): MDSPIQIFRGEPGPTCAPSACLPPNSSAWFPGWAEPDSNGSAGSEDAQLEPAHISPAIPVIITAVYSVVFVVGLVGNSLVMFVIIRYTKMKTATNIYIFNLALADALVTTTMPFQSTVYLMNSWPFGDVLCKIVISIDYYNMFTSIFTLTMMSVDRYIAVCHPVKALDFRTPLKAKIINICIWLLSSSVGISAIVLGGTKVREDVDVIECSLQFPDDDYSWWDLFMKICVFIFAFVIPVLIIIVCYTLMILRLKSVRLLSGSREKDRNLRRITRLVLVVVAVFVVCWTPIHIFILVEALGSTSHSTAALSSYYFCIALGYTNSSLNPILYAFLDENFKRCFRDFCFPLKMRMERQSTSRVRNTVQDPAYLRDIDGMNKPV

[18] = biological target: Delta-type opioid receptor (Homo sapiens, UniProt P41143); assay: Displacement of [3H][D-Ala2,D-Leu5]enkephalin from human cloned delta opioid receptor expressed in CHO cells; type: cell-based; procedure, shortened: as §7
Sequence of Delta-type opioid receptor (P41143 whole entry): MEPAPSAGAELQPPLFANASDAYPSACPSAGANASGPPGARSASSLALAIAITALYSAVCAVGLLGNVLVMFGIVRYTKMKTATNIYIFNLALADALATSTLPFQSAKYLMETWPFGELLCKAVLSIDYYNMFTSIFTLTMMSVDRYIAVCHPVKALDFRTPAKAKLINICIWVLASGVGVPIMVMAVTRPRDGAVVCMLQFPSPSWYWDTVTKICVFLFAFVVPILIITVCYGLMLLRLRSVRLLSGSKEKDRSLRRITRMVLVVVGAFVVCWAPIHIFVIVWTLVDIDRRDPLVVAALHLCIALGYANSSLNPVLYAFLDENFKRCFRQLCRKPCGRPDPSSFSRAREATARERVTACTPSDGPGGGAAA

Mus musculus [19] = assay: Reversal of ORL agonist-induced locomotor activity in CD1 mouse at 10 mg/kg, po after 60 mins; type: functional
Procedure, shortened: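 Mice (n = 6) dosed orally at 10 mg/kg, then given an ORL1 agonist. Locomotor activity counted over 60 min against vehicle control and agonist-only groups. Result expressed as % reversal of the agonist-induced reduction in locomotion.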

[20] = Plasma concentration in rat at 10 mg/kg, po after 1 hrs; type: ADME, organism-based; parameters: dose 10 mg/kg, route oral
Procedure, shortened: (§8)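 Oral dose 10 mg/kg; plasma and brain collected 1 h after administration and drug concentrations measured, n = 3 per group.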

Brain = assay: Drug level in rat brain at 10 mg/kg, po after 1 hrs; type: ADME, organism-based; parameters: dose 10 mg/kg, route oral; details: in vivo; procedure, shortened: as §8
Plasma = details: dog, in vivo, iv, 1 mg/kg, 20 min
in vivo [21] = details: dog, plasma, iv, 1 mg/kg
in vivo [22] = details: dog, plasma, iv, 2 mg/kg
in vivo [23] = details: dog, plasma, iv, 7 mg/kg
physchem [24] = assay: physchem
[25] = Bioavailability in Beagle dog at 3 mg/kg, po; details: in vivo
[26] = Plasma clearance in Sprague-Dawley rat at 3 mg/kg, iv; type: ADME, organism-based; parameters: dose 3 mg/kg, route intravenous; procedure, shortened: as §3
[27] = Half life in Sprague-Dawley rat at 3 mg/kg, iv; type: ADME, organism-based; parameters: dose 3 mg/kg, route intravenous; details: in vivo; procedure, shortened: as §3
[28] = AUC (0 to infinity) in Sprague-Dawley rat at 3 mg/kg, iv; type: ADME, organism-based; parameters: time infinity, dose 3 mg/kg, route intravenous; details: plasma; procedure, shortened: as §4
[29] = Volume of distribution at steady state in Sprague-Dawley rat at 3 mg/kg, iv; type: ADME, organism-based; parameters: dose 3 mg/kg, route intravenous; details: in vivo, read-out: Vdss; procedure, shortened: as §3
[30] = Bioavailability in Sprague-Dawley rat at 10 mg/kg, iv; type: ADME, organism-based; details: in vivo, po, in the assay text read “po” for “iv”; procedure, shortened: as §5
Nociceptin receptor [31] = biological target: T1, Nociceptin receptor; assay: Antagonist activity at human ORL1 expressed in CHO cells assessed as effect on nociceptin-induced GTPgammaS binding; type: functional, cell-based
Mus musculus [32] = assay: Inhibition of ORL1 agonist-induced hypolocomotion in mouse at 3 mg/kg, sc; type: functional, organism-based; parameters: dose 3 mg/kg

Compound: Cc1ccccc1[C@H]1CCN(C[C@@H]2Cc3cccnc3[C@@H](O)C2)C[C@@H]1O
Ki (Nociceptin receptor [1]): 51 nM
IC50 [2]: > 50 µM

Compound: Cc1cc(F)ccc1[C@H]1CCN(C[C@@H]2Cc3cccnc3[C@@H](O)C2)C[C@@H]1O
Ki (Nociceptin receptor [1]): 21 nM
logD (physchem [3]): 1.9

Compound: O[C@H]1C[C@H](CN2CC[C@H](c3ccc(F)cc3Cl)[C@@H](O)C2)Cc2cccnc21
Activity (Canis familiaris [4]): 1.1%
Activity (Canis familiaris [5]): 0.9%
Activity (Canis familiaris [6]): 2%
remaining at 0.5 h [7]: 30%
remaining at 0.5 h [8]: 93%
clearance [9]: 47 mL/min/kg
half-life [10]: 72 min
AUC (Rattus norvegicus): 0.59 µM·h
Vd [11]: 3.9 L/kg
bioavailability [12]: 13%
clearance [13]: 19 mL/min/kg
half-life [14]: 810 min
AUC(0-inf) [15]: 2 µM·h
Vd [16]: 10.6 L/kg
IC50 (Mu-type opioid receptor): > 10 µM
IC50 [17]: > 10 µM
IC50 [18]: > 10 µM
Activity (Mus musculus [19]): 89%
concentration at 1 h [20]: 30 nM
Drug uptake (Brain): 0.172 nmol/g
PPB (Plasma): 57%
concentration at 20 min (in vivo [21]): 3480 nM
concentration at 20 min (in vivo [22]): 8.3 µM
concentration at 20 min (in vivo [23]): 29.8 µM
logD (physchem [3]): 2.3
pKa (physchem [24]): 7.4
bioavailability [25]: 39%

Compound: Cc1ccccc1C1CCN(C[C@@H]2CCc3cccnc3C(=O)C2)CC1
Ki (Nociceptin receptor [1]): 49 nM
logD (physchem [3]): 1.3

Compound: Cc1ccccc1[C@@H]1CCN(C[C@@H]2CCc3cccnc3[C@@H](O)C2)C[C@H]1O
Activity (Canis familiaris [4]): 0.2%
Activity (Canis familiaris [5]): 0.2%
Activity (Canis familiaris [6]): 2%
remaining at 0.5 h [7]: 6%
remaining at 0.5 h [8]: 62%
clearance [26]: 91 mL/min/kg
half-life [27]: 54 min
AUC(0-inf) [28]: 1.6 µM·h
Vd [29]: 6.3 L/kg
bioavailability [30]: 11%
PPB (Plasma): 62%
concentration at 20 min (in vivo [21]): 2260 nM
concentration at 20 min (in vivo [22]): 4.9 µM
concentration at 20 min (in vivo [23]): 17.9 µM
logD (physchem [3]): 2.2
pKa (physchem [24]): 7.8

Compound: Cc1ccccc1C1CCN(C[C@@H]2CCc3c(C)cccc3[C@@H](O)C2)CC1 (relative stereo)
Activity (Mus musculus [32]): inactive

Compound: Cc1ccccc1[C@@H]1CCN(C[C@@H]2CCc3cccnc3[C@@H](O)C2)C[C@H]1C
Ki (Nociceptin receptor [1]): 3.5 nM
IC50 (Nociceptin receptor [31]): 5.7 nM
logD (physchem [3]): 3

Compound: Cc1ccccc1[C@@H]1CCN(C[C@@H]2CCc3cccnc3[C@@H](O)C2)C[C@H]1CO
Activity (Canis familiaris [4]): -0.1%
Activity (Canis familiaris [5]): 0.1%
Activity (Canis familiaris [6]): 11.3%

Compound: Cc1ccccc1C1CCN(C[C@@H]2CCc3cccnc3C(C)(O)C2)CC1 (stereo in doubt; form 1)
Ki (Nociceptin receptor [1]): 24 nM

Compound: Cc1ccccc1C1CCN(C[C@@H]2CCc3cccnc3C3(C2)OCCO3)CC1
Ki (Nociceptin receptor [1]): 25 nM
logD (physchem [3]): 3.1

Compound: Cc1ccccc1C1CCN(C[C@@H]2CCc3cccnc3C(C)(O)C2)CC1 (stereo in doubt; form 2)
Ki (Nociceptin receptor [1]): 17 nM
logD (physchem [3]): 2.9

Now from value to compound, other results behind:

Ki (Nociceptin receptor [1]): 30 nM
Compound: O[C@H]1C[C@H](CN2CCC(c3ccccc3)CC2)CCc2cccnc21
IC50 [2]: 11 µM

Ki (Nociceptin receptor [1]): 11 nM
logD (physchem [3]): 2
Compound: Cc1ccccc1C1CCN(C[C@@H]2Cc3cccnc3[C@@H](O)C2)CC1
IC50 [2]: > 50 µM

Ki (Nociceptin receptor [1]): 0.47 nM
IC50 (Nociceptin receptor [31]): 1.6 nM
logD (physchem [3]): > 4
Compound: O[C@H]1C[C@H](CN2CCC(c3c(Cl)cccc3Cl)CC2)CCc2cccnc21
IC50 [2]: 0.94 µM

Ki (Nociceptin receptor [1]): 1.1 nM
IC50 (Nociceptin receptor [31]): 27 nM
Compound: O[C@H]1C[C@H](CN2CCC(c3ccccc3Cl)CC2)CCc2cccnc21
IC50 [2]: 1.5 µM

Ki (Nociceptin receptor [1]): 4.4 nM
IC50 (Nociceptin receptor [31]): 5 nM
Compound: O[C@H]1C[C@H](CN2CC[C@H](c3ccc(F)cc3Cl)[C@@H](O)C2)CCc2cccnc21
